PostGolgi ctrl: growth inhibition of yeast control strain, primary screen, counter-screen for post-Golgi transport modulator project; efflux-deficient yeast background strain, growth absorbance A615, 16 h; AID 738, 2007; inhibition, % at 10 µM; 98,000 compounds, 5% hits
Her2 expr inh: inhibitors of Her2 protein expression, primary screen, SKBR-3 cells, AlphaScreen, 66K library; 65,000 compounds, 0.69% hits; SKBR-3 HER2 protein level, 18-24 h; hits give low values; HER2 level % of control, % at 10 µM;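 active = HER2 level under 5% of the carrier-only control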;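 note: 100% = DMSO carrier and 0% = 500 nM PU-H71 HSP90 inhibitor; lower value means stronger loss of Her2 protein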
PostGolgi yeast: phenotypic screen on post-Golgi transport, primary screen. post-Golgi transport phenotypic cell assay. inhibition, % at 10 µM. 98,000 compounds, 0.9% hits. AID 739, 2007;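 note: yeast cells grown in 1536-well plates; yeast grown about 18 h at 30C before absorbance read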
tolC growth inh: growth inhibitors of E. coli tolC mutant, primary screen, strain BW25113 ΔtolC::kan, 384-well; 65,000 compounds, 2.2% hits; growth inhibition, % at 10 µM (by protocol); AID 573, 2007; OD615;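 active = growth inhibition at or above a cutoff equal to the mean over every tested compound plus 3 SD, cut at about 60% in these data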;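 note: growth measured after 20 h incubation at 37 °C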
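Assay system: tolC-deleted E. coli BW25113. Medium: kanamycin-containing LB broth (50 µg/mL). Dosing: 10 µM final, single dose. Timing: bacterial growth with compound for 20 h at 37 °C. Detection: A615 absorbance measurement. Read-out basis: growth inhibition in percent.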
Ecoli WT expand: growth inhibitors of wild-type E. coli, primary screen, strain BW25113, expanded library, OD600. 98,000 compounds, 0.15% hits. growth inhibition, % at 100 µM. OD600 absorbance;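 active = growth inhibition above about 50% at one test dose, limit read from the data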;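 note: growth measured after 20 h incubation at 37 °C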
Numbers without * were called inactive; nt = no result shown. Only some compounds are listed: those with a hit (about 6.6% of all), similar ones and a draw of the others. Cut-off read from the data, not from the text of the source, unless noted: active = inhibition above about 30%; inactive = the rest.

SMILES	PostGolgi ctrl	Her2 expr inh	PostGolgi yeast	tolC growth inh	Ecoli WT expand
Cn1c(=O)c2c(nc(SCC(=O)O)n2Cc2cc3c(cc2Cl)OCO3)n(C)c1=O	-7.1	nt	-9.1	nt	-7.0
CCc1nnc(NC(=O)CSc2nc3c(c(=O)n2CC)SC(C)C3)s1 (configuration not stated)	12.0	65.2	17.7	-10.8	0.0
Cn1c2c(c(=O)n(C)c1=O)C(C(F)(F)F)(C(F)(F)F)N=C(c1ccccc1Cl)N2	21.0	nt	31.0*	nt	2.0
O=C(Cn1ncc2c1-c1ccccc1OC2)Nc1nc2ccccc2s1	46.8*	81.2	-10.5	58.3	11.0
O=C(NCc1cccs1)C1CCN(S(=O)(=O)c2cccc3cccnc23)CC1	nt	104.8	7.3	-5.8	-5.0
Cc1ccc(Oc2c(C=O)c3ccccc3n2C)cc1	33.2*	nt	6.7	nt	7.0
O=c1[nH]n(-c2cccc3cccnc23)c(=O)c2ccccc12	6.9	85.6	3.2	-20.6	-5.0
Cc1ccccc1Cn1ccc(NC(=O)CCSc2nc(-c3ccco3)cc(C(F)(F)F)n2)n1	53.5*	55.9	9.9	44.7	-19.0
Cc1ccc(C2=NC(C)(C)N=C2SCC(=O)Nc2ccc(Cl)cc2)cc1	34.5*	nt	12.8	nt	-10.0
CCOC(=O)N1CCN(C(=O)CN(Cc2ccccc2)S(=O)(=O)c2ccc(OC)c(Cl)c2)CC1	4.5	nt	9.0	nt	-13.0
O=C(NCc1ccco1)c1c[nH]c2ccc(S(=O)(=O)N3CCOCC3)cc2c1=O	12.1	75.4	6.1	-7.4	-3.0
Cc1ccc(NC(=O)c2ccccc2O)cc1	24.7	57.8	4.7	91.8*	43.0
Cc1noc(C)c1CSc1nc2ccccc2c(=O)n1-c1ccc(F)cc1F	55.2*	66.7	3.4	54.9	-15.0
COc1ccc(-c2n[nH]c(C(F)(F)F)c2-c2cc3ccccc3o2)c(O)c1	101.7*	69.1	104.4*	100.0*	17.0
O=C(Nc1cccc(Cl)c1)N1CCN(C/C=C/c2ccccc2)CC1	4.0	64.9	39.8*	-8.8	18.0
Cc1ccc(C(=O)C2=C(O)C(=O)N(CCCn3ccnc3)C2c2ccc(OC(C)C)cc2)o1 (configuration not stated)	19.7	104.8	7.8	1.9	3.0
CCn1cnc2sc(C(=O)N3CCN(c4ccc(OC)cc4)CC3)c(C)c2c1=O	31.8*	99.1	-4.3	-1.0	6.0
Nn1c(SCC(=O)NC(=O)NCc2ccco2)nnc1-c1ccc(OC(F)F)cc1	2.2	nt	4.2	nt	4.0
COc1cc(OC)cc(C(=O)N2c3ccc(F)cc3CCC2C)c1 (configuration not stated)	31.5*	130.3	16.5	15.2	7.0
CC1(C)CC(=O)C(C=NCCN2CCOCC2)=C(O)C1	14.1	111.0	9.4	-7.5	0.0
CC1(C)CC2CC(C)(CN2C(=O)CN2C(=O)c3ccccc3C2=O)C1 (configuration not stated)	8.4	105.6	-0.2	4.5	-1.0
COC(=O)c1ccc(CSc2nc3ccc(C)cc3[nH]2)o1	7.8	nt	-10.0	nt	10.0
CCc1ccccc1NC(=O)CN(c1cccc(OC)c1)S(C)(=O)=O	6.1	111.5	-2.7	-3.1	4.0
CCOC(=O)/C=C(\C)Sc1cc(=O)oc2ccccc12	32.7*	76.3	8.4	16.3	7.0
O=[N+]([O-])c1ccc(-c2cnc(SCc3ccccc3Cl)[nH]2)cc1	42.2*	nt	4.0	nt	2.0
SMILES	PostGolgi ctrl	Her2 expr inh	PostGolgi yeast	tolC growth inh	Ecoli WT expand
Cc1cc(=O)[nH]c(N2CCc3ccccc3C2)n1	46.4*	nt	2.0	nt	2.0
CC1CCc2nc(NC(=O)Cc3cccs3)sc2C1 (configuration not stated)	13.0	77.3	-13.5	40.5	1.0
CCC(=O)c1ccc(N2CCN(C(=O)c3ccc(Br)cc3)CC2)c(F)c1	24.8	86.7	61.5*	-4.5	-8.0
COc1ccccc1CNC(=O)c1c(N)n(CCCN2CCOCC2)c2nc3ccccc3nc12	20.3	nt	11.9	nt	9.0
O=C(c1ccco1)N(Cc1ccco1)c1ccc(O)cc1	-0.5	-15.8*	6.0	17.5	11.0
COc1c(N2CCN(C(=S)Nc3ccc(F)cc3)C(C)C2)c(F)cc2c(=O)c(C(=O)O)cn(C3CC3)c12 (configuration not stated)	2.1	nt	-3.6	nt	99.0*
CCCCn1c(SCC2CCCCO2)nc2cc(S(N)(=O)=O)ccc21 (configuration not stated)	0.6	90.2	4.0	4.4	5.0
COc1ccc(C(=O)N(CN2CCCC2=O)c2nccs2)cc1OC	-8.9	102.3	-1.1	-4.8	4.0
Cc1ccccc1Cn1ccc(NC(=O)c2cnn3c2NC(c2ccccc2)CC3C(F)(F)F)n1 (configuration not stated)	37.4*	nt	11.2	nt	-6.0
O=C1C=C(NCc2ccco2)CC(c2ccc(Cl)cc2)C1 (configuration not stated)	40.7*	58.6	nt	14.2	-2.0
CCCS(=O)(=O)N1CCc2cc(OC)c(OC)cc2C1	1.9	100.9	2.1	-4.8	5.0
O=S(=O)(NCC(c1cccnc1)N1CCN(c2ccc(F)cc2)CC1)c1cccs1 (configuration not stated)	54.6*	129.4	78.1*	-3.1	-2.0
Cn1c(SCC(=O)n2c3c(c4ccccc42)CCCC3)nnc1-c1ccccc1	33.8*	nt	-0.5	nt	-18.0
CC(C)NC(=O)c1cnc(Sc2ncc(C(F)(F)F)cc2Cl)n1C	8.6	nt	-1.9	nt	-4.0
CC1CCc2cc(F)ccc2N1C(=O)c1ccc2c(c1)OCO2 (configuration not stated)	6.6	141.8	0.0	28.0	8.0
O=[N+]([O-])c1ccc(C2CCCC/C2=N\OCc2cccc(F)c2)c([N+](=O)[O-])c1 (configuration not stated)	9.7	nt	0.8	nt	-5.0
Cc1ccc2nc(NC(=O)C3CCN(S(=O)(=O)c4cccs4)CC3)sc2c1	43.7*	71.0	38.4*	34.0	-17.0
COC(=O)c1ccc(Cl)c(NC(=O)NC23CC4CC(CC(C4)C2)C3)c1	31.1*	nt	15.6	nt	-13.0
CS(=O)(=O)c1nc(-c2ccccc2)cc(-c2ccccc2)c1C#N	54.5*	nt	2.4	nt	-8.0
COc1cc(C#CC#CCN2CCCCC2)ccc1O	-0.3	74.9	-12.6	24.1	34.0
CC(=O)c1ccc(OCC(O)CN2CCN(Cc3ccc4c(c3)OCO4)CC2)cc1 (configuration not stated)	15.4	99.6	-8.7	-6.1	4.0
Cn1c(=O)n(Cc2ccccc2)c(=O)c2c1nc1n2CCCN1Cc1ccccc1	31.8*	49.2	-5.0	62.2*	9.0
O=C(Nc1ccc2c(c1)OCO2)c1cnn2c(C(F)(F)F)cc(-c3ccco3)nc12	8.0	124.2	-6.0	-0.3	-16.0
c1ccc2c(c1)oc1c(Nc3ccc(CN4CCOCC4)cc3)ncnc12	20.2	49.5	55.7*	20.3	5.0
CSc1nc2nccc(-c3ccc(Cl)cc3)n2n1	40.1*	nt	-1.3	nt	-7.0
CCOC(=O)N1CCN(C(=O)CN(Cc2ccccc2)S(=O)(=O)c2ccc(OC)c(C)c2)CC1	30.0*	79.2	-5.0	24.3	0.0
Cc1ccc2cc(C)c3nnc(SCC(=O)Nc4nc5c(s4)CCCC5)n3c2c1C	0.5	nt	5.2	nt	-6.0
